# Data: ChEMBL document CHEMBL4354843, “Structure-Based Design of a Potent and Selective Covalent Inhibitor for SRC Kinase That Targets a P-Loop Cysteine” (J Med Chem, 2020)
# Columns and labels:
# [1] = target: Death-associated protein kinase 1 (Homo sapiens) (UniProt P53355); test: Binding affinity to wild-type human partial length DAPK1 (M1 to F296 residues) expressed in bacterial expression system assessed as residual binding level at 1 uM by Kinomescan method relative to control
# [2] = target: 1-phosphatidylinositol 3-phosphate 5-kinase (Homo sapiens) (UniProt Q9Y2I7); test: Binding affinity to wild-type human partial length PIKFYVE (F1512 to C2098 residues) expressed in mammalian expression system assessed as residual binding level at 1 uM by Kinomescan method relative to control
# [3] = test system: Phosphatidylinositol 4,5-bisphosphate 3-kinase catalytic subunit alpha isoform (Homo sapiens), P42336 [M1043I]; test: Binding affinity to human partial length PIK3CA M1043I mutant (R108 to N1068 residues) expressed in mammalian expression system assessed as residual binding level at 1 uM by Kinomescan method relative to control
# How it was run: (§1)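 KinomeScan active site-directed competition binding panel (468 kinases), compound tested at 1 μM. Result expressed as remaining kinase signal versus DMSO control (percent of control).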
# [4] = target: Dual specificity protein kinase CLK4 (Homo sapiens) (UniProt Q9HAZ1); test: Binding affinity to wild-type human partial length CLK4 (R135 to K481 residues) expressed in bacterial expression system assessed as residual binding level at 1 uM by Kinomescan method relative to control
# [5] = target: Mitogen-activated protein kinase kinase kinase 5 (Homo sapiens) (UniProt Q99683); test: Binding affinity to wild-type human partial length ASK1 (E648 to S964 residues) expressed in bacterial expression system assessed as residual binding level at 1 uM by Kinomescan method relative to control
# [6] = target: Mitogen-activated protein kinase kinase kinase 15 (Homo sapiens) (UniProt Q6ZN16); test: Binding affinity to wild-type human partial length MAP3K15 (T625 to L932 residues) expressed in mammalian expression system assessed as residual binding level at 1 uM by Kinomescan method relative to control
# How it was run: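 Active-site-directed competition binding panel of 468 kinases (KinomeScan), compound at 1 μM. The read-out is kinase remaining bound, given as a percentage of the DMSO control. […]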
# [7] = target: Maternal embryonic leucine zipper kinase (Homo sapiens) (UniProt Q14680); test: Binding affinity to wild-type human full length MELK (M1 to V651 residues) expressed in bacterial expression system assessed as residual binding level at 1 uM by Kinomescan method relative to control
# How it was run: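 Active-site-directed competition binding panel (KinomeScan) covering 468 kinases. Test agent was screened at 1 μM. The read-out is the remaining kinase signal expressed relative to a DMSO control. Scores above 35%, taken as weak binding, were not reported.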
# [8] = target: Serine/threonine-protein kinase Nek1 (Homo sapiens) (UniProt Q96PY6); test: Binding affinity to wild-type human partial length NEK1 (M1 to K278 residues) expressed in bacterial expression system assessed as residual binding level at 1 uM by Kinomescan method relative to control
# [9] = target: Calcium/calmodulin-dependent protein kinase kinase 2 (Homo sapiens) (UniProt Q96RR4); test: Binding affinity to wild-type human partial length CAMKK2 (D65 to V471 residues) expressed in bacterial expression system assessed as residual binding level at 1 uM by Kinomescan method relative to control
# [10] = target: Phosphatidylinositol 4,5-bisphosphate 3-kinase catalytic subunit delta isoform (Homo sapiens) (UniProt O00329); test: Binding affinity to wild-type human partial length PIK3CD (R108 to Q1044 residues) expressed in mammalian expression system assessed as residual binding level at 1 uM by Kinomescan method relative to control
# [11] = target: Serine/threonine-protein kinase PLK1 (Homo sapiens) (UniProt P53350); test: Binding affinity to wild-type human partial length PLK1 (A33 to F325 residues) expressed in mammalian expression system assessed as residual binding level at 1 uM by Kinomescan method relative to control
# [12] = test system: Receptor-type tyrosine-protein kinase FLT3 (Homo sapiens), P36888 [D835V]; test: Binding affinity to human partial length FLT3 D835V mutant (V592 to Y969 residues) expressed in bacterial expression system assessed as residual binding level at 1 uM by Kinomescan method relative to control; how it was run: as §1
# [13] = target: Leukocyte tyrosine kinase receptor (Homo sapiens) (UniProt P29376); test: Binding affinity to wild-type human partial length LTK (P422 to S744 residues) expressed in bacterial expression system assessed as residual binding level at 1 uM by Kinomescan method relative to control
# [14] = target: Bone morphogenetic protein receptor type-2 (Homo sapiens) (UniProt Q13873); test: Binding affinity to wild-type human partial length BMPR2 (R179 to Q526 residues) expressed in mammalian expression system assessed as residual binding level at 1 uM by Kinomescan method relative to control
# [15] = test system: Phosphatidylinositol 4,5-bisphosphate 3-kinase catalytic subunit alpha isoform (Homo sapiens), P42336 [H1047Y]; test: Binding affinity to human partial length PIK3CA H1047Y mutant (R108 to N1068 residues) expressed in mammalian expression system assessed as residual binding level at 1 uM by Kinomescan method relative to control; how it was run: as §1
# [16] = target: Non-receptor tyrosine-protein kinase TYK2 (Homo sapiens) (UniProt P29597); test: Binding affinity to wild-type human partial length TYK2 JH2 pseudokinase domain (G556 to D888 residues) expressed in mammalian expression system assessed as residual binding level at 1 uM by Kinomescan method relative to control
# [17] = target: Serine/threonine-protein kinase pim-3 (Homo sapiens) (UniProt Q86V86); test: Binding affinity to wild-type human partial length PIM3 (G16 to A317 residues) expressed in bacterial expression system assessed as residual binding level at 1 uM by Kinomescan method relative to control
# [18] = target: Serine/threonine-protein kinase 4 (Homo sapiens) (UniProt Q13043); test: Binding affinity to wild-type human full length MST1 (M1 to F487 residues) expressed in bacterial expression system assessed as residual binding level at 1 uM by Kinomescan method relative to control
# How it was run: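 KinomeScan, an active site-directed competition binding panel of 468 kinases. The test compound was at 1 μM. The readout is remaining kinase binding as a percentage of the DMSO control. Scores above 35% were treated as weak binding and not listed.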
# [19] = target: Rho-associated protein kinase 1 (Homo sapiens) (UniProt Q13464); test: Binding affinity to wild-type human partial length ROCK1 (M1 to R415 residues) expressed in mammalian expression system assessed as residual binding level at 1 uM by Kinomescan method relative to control
# [20] = target: Serine/threonine-protein kinase DCLK3 (Homo sapiens) (UniProt Q9C098); test: Binding affinity to wild-type human partial length DCAMKL3 (E140 to V628 residues) expressed in bacterial expression system assessed as residual binding level at 1 uM by Kinomescan method relative to control
# [21] = target: Serine/threonine-protein kinase PLK3 (Homo sapiens) (UniProt Q9H4B4); test: Binding affinity to wild-type human partial length PLK3 (A42 to L334 residues) expressed in mammalian expression system assessed as residual binding level at 1 uM by Kinomescan method relative to control
# Sequence of Mitogen-activated protein kinase kinase kinase 5 (Homo sapiens) (Q99683 whole entry, the tested form may be a part): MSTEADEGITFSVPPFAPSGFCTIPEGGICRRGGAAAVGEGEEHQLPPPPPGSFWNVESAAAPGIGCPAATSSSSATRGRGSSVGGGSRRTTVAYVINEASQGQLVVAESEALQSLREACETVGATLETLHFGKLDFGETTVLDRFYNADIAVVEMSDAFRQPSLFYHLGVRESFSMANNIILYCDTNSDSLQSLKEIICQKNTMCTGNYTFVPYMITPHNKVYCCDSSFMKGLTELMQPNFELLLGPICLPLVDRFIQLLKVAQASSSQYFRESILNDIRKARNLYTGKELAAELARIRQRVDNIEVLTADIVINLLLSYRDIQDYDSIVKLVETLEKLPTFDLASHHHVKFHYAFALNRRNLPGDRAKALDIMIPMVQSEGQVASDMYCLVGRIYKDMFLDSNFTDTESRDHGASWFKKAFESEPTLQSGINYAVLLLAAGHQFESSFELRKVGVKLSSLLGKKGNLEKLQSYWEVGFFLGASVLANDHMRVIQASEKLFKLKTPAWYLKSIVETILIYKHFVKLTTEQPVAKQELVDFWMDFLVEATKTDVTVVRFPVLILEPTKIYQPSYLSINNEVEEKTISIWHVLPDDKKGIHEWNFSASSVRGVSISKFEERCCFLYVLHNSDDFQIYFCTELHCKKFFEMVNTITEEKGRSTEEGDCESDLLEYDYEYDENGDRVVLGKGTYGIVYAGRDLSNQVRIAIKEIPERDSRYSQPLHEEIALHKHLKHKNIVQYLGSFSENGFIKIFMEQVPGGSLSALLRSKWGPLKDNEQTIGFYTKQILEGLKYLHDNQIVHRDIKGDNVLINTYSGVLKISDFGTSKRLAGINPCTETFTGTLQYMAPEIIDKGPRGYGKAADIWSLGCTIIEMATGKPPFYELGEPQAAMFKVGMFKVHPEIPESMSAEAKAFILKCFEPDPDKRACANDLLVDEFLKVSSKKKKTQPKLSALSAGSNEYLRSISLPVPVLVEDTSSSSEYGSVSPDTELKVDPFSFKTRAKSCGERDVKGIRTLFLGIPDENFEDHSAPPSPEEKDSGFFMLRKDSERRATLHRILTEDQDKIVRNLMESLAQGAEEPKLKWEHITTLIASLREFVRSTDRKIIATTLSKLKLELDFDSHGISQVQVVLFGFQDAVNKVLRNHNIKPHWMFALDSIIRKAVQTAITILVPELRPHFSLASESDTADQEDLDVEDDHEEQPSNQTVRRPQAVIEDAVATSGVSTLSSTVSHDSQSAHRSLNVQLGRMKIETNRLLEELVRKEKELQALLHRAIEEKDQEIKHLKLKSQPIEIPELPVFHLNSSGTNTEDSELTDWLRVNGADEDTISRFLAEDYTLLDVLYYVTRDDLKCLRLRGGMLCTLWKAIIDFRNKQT
# Sequence of Phosphatidylinositol 4,5-bisphosphate 3-kinase catalytic subunit alpha isoform (Homo sapiens), P42336 [H1047Y] (P42336 whole entry H1047Y, the tested form may be a part, canonical isoform): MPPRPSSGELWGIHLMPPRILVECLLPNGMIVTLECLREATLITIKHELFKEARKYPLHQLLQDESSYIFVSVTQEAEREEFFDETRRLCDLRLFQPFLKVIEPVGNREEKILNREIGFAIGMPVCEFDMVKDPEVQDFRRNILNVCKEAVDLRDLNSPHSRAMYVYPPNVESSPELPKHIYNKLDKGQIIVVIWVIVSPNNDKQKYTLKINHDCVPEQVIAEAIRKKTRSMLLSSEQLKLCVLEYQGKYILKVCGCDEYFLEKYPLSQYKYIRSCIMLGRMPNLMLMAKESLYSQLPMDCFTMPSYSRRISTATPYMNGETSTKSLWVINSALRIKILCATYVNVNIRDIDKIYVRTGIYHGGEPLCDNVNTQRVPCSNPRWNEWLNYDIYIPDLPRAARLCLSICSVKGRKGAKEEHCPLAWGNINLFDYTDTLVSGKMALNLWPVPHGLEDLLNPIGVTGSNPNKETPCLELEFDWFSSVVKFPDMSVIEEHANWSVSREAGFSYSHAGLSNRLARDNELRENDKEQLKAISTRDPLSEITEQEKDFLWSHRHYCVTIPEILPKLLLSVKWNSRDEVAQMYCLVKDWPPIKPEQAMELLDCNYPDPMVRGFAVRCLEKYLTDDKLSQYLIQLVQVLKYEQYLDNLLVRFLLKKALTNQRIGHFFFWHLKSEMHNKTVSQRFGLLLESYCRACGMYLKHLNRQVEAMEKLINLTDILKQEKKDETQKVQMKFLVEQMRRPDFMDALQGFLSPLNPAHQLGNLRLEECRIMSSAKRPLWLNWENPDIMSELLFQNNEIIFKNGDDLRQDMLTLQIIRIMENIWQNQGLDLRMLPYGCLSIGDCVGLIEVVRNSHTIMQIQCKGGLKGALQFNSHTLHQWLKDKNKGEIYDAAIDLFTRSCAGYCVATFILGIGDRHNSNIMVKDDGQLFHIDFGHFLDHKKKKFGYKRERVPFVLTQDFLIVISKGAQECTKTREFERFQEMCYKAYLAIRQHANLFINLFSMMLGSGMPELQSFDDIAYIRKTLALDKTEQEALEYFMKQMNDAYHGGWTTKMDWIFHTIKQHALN
# Sequence of Serine/threonine-protein kinase DCLK3 (Homo sapiens) (Q9C098 whole entry, the tested form may be a part): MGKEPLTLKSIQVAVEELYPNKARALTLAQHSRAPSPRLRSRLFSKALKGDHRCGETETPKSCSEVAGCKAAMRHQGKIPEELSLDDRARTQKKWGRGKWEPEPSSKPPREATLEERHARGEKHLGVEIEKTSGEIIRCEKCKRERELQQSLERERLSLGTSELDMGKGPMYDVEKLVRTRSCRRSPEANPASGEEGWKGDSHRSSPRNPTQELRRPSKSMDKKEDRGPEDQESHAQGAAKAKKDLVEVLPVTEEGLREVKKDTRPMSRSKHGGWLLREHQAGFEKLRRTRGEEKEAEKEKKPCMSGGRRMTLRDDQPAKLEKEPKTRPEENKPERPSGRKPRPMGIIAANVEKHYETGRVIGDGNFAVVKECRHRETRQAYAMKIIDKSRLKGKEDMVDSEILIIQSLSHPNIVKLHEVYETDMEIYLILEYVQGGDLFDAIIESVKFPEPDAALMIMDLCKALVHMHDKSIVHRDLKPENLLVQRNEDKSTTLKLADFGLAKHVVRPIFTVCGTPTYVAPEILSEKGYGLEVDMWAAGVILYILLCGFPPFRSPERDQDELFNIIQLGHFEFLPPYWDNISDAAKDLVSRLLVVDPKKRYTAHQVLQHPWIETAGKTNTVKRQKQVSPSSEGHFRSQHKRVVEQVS
# Sequence of Serine/threonine-protein kinase 4 (Homo sapiens) (Q13043 whole entry, the tested form may be a part): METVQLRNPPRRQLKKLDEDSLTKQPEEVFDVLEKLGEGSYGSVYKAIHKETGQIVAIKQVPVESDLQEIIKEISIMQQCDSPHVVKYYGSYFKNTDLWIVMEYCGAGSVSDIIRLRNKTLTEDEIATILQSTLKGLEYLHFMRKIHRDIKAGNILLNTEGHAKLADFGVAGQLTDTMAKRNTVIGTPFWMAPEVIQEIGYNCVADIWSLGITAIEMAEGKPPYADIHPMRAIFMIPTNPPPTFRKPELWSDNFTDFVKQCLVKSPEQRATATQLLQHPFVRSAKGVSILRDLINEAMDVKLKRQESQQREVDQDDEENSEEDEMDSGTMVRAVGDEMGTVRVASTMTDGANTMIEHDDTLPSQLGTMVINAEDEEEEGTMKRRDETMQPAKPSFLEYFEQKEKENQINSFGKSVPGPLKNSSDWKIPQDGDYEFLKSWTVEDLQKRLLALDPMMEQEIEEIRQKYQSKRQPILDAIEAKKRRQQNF
# Sequence of Leukocyte tyrosine kinase receptor (Homo sapiens) (P29376 whole entry, the tested form may be a part): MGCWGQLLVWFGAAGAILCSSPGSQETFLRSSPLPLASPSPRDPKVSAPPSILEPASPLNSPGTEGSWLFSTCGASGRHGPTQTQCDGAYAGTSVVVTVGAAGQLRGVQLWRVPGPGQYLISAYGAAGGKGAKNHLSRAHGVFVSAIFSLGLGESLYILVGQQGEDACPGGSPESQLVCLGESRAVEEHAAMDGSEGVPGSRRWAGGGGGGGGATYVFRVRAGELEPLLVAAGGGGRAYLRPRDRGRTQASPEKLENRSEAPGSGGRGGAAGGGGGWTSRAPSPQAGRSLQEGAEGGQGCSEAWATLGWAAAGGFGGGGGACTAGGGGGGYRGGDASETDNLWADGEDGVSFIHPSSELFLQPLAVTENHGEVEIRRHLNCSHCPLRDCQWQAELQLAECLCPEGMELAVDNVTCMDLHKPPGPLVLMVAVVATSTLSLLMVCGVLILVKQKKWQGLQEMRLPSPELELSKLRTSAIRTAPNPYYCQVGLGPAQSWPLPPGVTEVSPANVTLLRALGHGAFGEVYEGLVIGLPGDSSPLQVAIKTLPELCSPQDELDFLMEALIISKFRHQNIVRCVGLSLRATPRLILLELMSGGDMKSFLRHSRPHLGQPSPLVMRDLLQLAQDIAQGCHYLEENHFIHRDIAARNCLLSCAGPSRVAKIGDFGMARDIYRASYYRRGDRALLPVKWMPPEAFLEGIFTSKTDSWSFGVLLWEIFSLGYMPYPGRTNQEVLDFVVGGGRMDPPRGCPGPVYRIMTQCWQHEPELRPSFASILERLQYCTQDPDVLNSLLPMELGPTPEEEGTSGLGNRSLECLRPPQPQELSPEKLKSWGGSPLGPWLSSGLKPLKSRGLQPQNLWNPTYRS
# Sequence of Dual specificity protein kinase CLK4 (Homo sapiens) (Q9HAZ1 whole entry, looked up, the tested form may be a part): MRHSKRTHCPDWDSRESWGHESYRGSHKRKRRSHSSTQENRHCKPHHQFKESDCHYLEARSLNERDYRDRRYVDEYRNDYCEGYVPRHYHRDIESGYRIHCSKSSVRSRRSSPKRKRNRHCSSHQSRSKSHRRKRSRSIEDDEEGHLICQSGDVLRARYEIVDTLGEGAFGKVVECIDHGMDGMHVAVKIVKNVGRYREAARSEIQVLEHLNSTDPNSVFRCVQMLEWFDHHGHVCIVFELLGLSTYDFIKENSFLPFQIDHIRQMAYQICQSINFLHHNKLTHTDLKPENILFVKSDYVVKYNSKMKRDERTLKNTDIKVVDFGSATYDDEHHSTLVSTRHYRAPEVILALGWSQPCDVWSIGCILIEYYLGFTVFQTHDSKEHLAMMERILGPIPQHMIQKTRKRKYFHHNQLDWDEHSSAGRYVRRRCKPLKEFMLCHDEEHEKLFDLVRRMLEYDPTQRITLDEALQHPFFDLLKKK
structure (smiles),measurement,setting,value
C=CC(=O)Nc1ccccc1Nc1nc(Nc2ccc(N3CCN(C)CC3)cc2)ncc1C(=O)Nc1c(C)cccc1Cl,Activity,[1],100%
same,Activity,[2],100%
same,Activity,[3],100%
same,Activity,[4],100%
same,Activity,[5],100%
same,Activity,[6],80%
same,Activity,[7],100%
same,Activity,[8],100%
same,Activity,[9],100%
same,Activity,[10],100%
same,Activity,[11],100%
same,Activity,[12],91%
same,Activity,[13],100%
same,Activity,[14],100%
same,Activity,[15],100%
same,Activity,[16],100%
same,Activity,[17],100%
same,Activity,[18],93%
same,Activity,[19],100%
same,Activity,[20],100%
same,Activity,[21],100%
